{
  "source": "ChEMBL document CHEMBL3600382",
  "about": "“A-ring substituted 17β-arylsulfonamides of 17β-aminoestra-1,3,5(10)-trien-3-ol as highly potent reversible inhibitors of steroid sulfatase” (Bioorg Med Chem, 2015)",
  "data": [
    {"test_system": "not listed separately", "test": "Cytotoxicity against human EKVX cells", "assay_type": "functional", "conditions": "not given", "units": {"GI50": "µM"}, "values": [
      {"smiles": "C[C@]12CC[C@@H]3c4ccc(O)c([N+](=O)[O-])c4CC[C@H]3[C@@H]1CC[C@@H]2NS(=O)(=O)c1cccc(C(F)(F)F)c1", "GI50": 1}
    ]},
    {"test_system": "not listed separately", "test": "Cytotoxicity against human NCI-ADR-RES cells", "assay_type": "functional", "conditions": "not given", "units": {"GI50": "µM"}, "values": [
      {"smiles": "C[C@]12CC[C@@H]3c4ccc(O)c([N+](=O)[O-])c4CC[C@H]3[C@@H]1CC[C@@H]2NS(=O)(=O)c1cccc(C(F)(F)F)c1", "GI50": 1}
    ]},
    {"test_system": "786-0", "test": "Cytotoxicity against human 786-0 cells", "assay_type": "functional", "conditions": "not given", "units": {"GI50": "µM"}, "values": [
      {"smiles": "C[C@]12CC[C@@H]3c4ccc(O)c([N+](=O)[O-])c4CC[C@H]3[C@@H]1CC[C@@H]2NS(=O)(=O)c1cccc(C(F)(F)F)c1", "GI50": 1}
    ]},
    {"test_system": "SF-295", "test": "Cytotoxicity against human SF295 cells", "assay_type": "functional", "conditions": "not given", "units": {"GI50": "µM"}, "values": [
      {"smiles": "C[C@]12CC[C@@H]3c4ccc(O)c([N+](=O)[O-])c4CC[C@H]3[C@@H]1CC[C@@H]2NS(=O)(=O)c1cccc(C(F)(F)F)c1", "GI50": 1}
    ]},
    {"test_system": "MDA-MB-435", "test": "Cytotoxicity against human MDA-MB-435 cells", "assay_type": "functional", "conditions": "not given", "units": {"GI50": "µM"}, "values": [
      {"smiles": "C[C@]12CC[C@@H]3c4ccc(O)c([N+](=O)[O-])c4CC[C@H]3[C@@H]1CC[C@@H]2NS(=O)(=O)c1cccc(C(F)(F)F)c1", "GI50": 1}
    ]},
    {"test_system": "NCI-H226", "test": "Cytotoxicity against human NCI-H226 cells", "assay_type": "functional", "conditions": "not given", "units": {"GI50": "µM"}, "values": [
      {"smiles": "C[C@]12CC[C@@H]3c4ccc(O)c([N+](=O)[O-])c4CC[C@H]3[C@@H]1CC[C@@H]2NS(=O)(=O)c1cccc(C(F)(F)F)c1", "GI50": 1}
    ]},
    {"test_system": "A498", "test": "Cytotoxicity against human A498 cells", "assay_type": "functional", "conditions": "not given", "units": {"GI50": "µM"}, "values": [
      {"smiles": "C[C@]12CC[C@@H]3c4ccc(O)c([N+](=O)[O-])c4CC[C@H]3[C@@H]1CC[C@@H]2NS(=O)(=O)c1cccc(C(F)(F)F)c1", "GI50": 1}
    ]},
    {"test_system": "IGROV-1", "test": "Cytotoxicity against human IGROV1 cells", "assay_type": "functional", "conditions": "not given", "units": {"GI50": "µM"}, "values": [
      {"smiles": "C[C@]12CC[C@@H]3c4ccc(O)c([N+](=O)[O-])c4CC[C@H]3[C@@H]1CC[C@@H]2NS(=O)(=O)c1cccc(C(F)(F)F)c1", "GI50": 1}
    ]},
    {"test_system": "OVCAR-8", "test": "Cytotoxicity against human OVCAR8 cells", "assay_type": "functional", "conditions": "not given", "units": {"GI50": "µM"}, "values": [
      {"smiles": "C[C@]12CC[C@@H]3c4ccc(O)c([N+](=O)[O-])c4CC[C@H]3[C@@H]1CC[C@@H]2NS(=O)(=O)c1cccc(C(F)(F)F)c1", "GI50": 1}
    ]},
    {"target": "T1, Steryl-sulfatase (Homo sapiens, UniProt P08842)", "T1 sequence (P08842 whole entry)": "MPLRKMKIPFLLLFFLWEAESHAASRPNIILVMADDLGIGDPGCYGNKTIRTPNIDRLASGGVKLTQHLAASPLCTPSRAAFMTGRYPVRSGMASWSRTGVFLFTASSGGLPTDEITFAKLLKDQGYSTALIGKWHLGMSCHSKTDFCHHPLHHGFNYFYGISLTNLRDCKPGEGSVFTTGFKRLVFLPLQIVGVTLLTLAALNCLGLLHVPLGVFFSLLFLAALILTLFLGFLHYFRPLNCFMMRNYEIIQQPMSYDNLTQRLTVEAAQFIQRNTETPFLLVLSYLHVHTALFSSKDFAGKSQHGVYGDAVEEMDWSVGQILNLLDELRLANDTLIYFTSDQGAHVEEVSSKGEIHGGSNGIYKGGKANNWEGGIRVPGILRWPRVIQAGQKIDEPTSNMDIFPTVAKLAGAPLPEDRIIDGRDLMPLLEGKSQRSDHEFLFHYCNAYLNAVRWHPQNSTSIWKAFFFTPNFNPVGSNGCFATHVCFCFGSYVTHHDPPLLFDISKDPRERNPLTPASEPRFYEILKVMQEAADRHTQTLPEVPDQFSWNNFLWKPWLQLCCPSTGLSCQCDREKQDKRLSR", "test": "Inhibition of STS (unknown origin) using 4-MUS as substrate measured over 10 mins by fluorescence assay", "conditions": "not given", "method_in_brief": "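Purified STS (10 nM final) in 0.1 M Tris-HCl pH 7.0 containing Triton X-100, 4-MUS 200 µM final, and inhibitor at eleven concentrations (5 nM–5 µM). Ex 360/em 460 fluorescence read over 10 min at 24 °C, in quadruplicate, with no-enzyme controls. Vi/V0 from initial rates fit to a slope-factor equation. For tight binders, Ki app is the y-intercept of IC50 vs [E] (10–80 nM).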", "units": {"IC50": "µM"}, "values": [
      {"smiles": "C[C@]12CC[C@@H]3c4ccc(O)c([N+](=O)[O-])c4CC[C@H]3[C@@H]1CC[C@@H]2NS(=O)(=O)c1cccc(C(F)(F)F)c1", "IC50": 0.011}
    ]},
    {"test_system": "OVCAR-3", "test": "Cytotoxicity against human OVCAR3 cells", "assay_type": "functional", "conditions": "not given", "units": {"GI50": "µM"}, "values": [
      {"smiles": "C[C@]12CC[C@@H]3c4ccc(O)c([N+](=O)[O-])c4CC[C@H]3[C@@H]1CC[C@@H]2NS(=O)(=O)c1cccc(C(F)(F)F)c1", "GI50": 1}
    ]},
    {"test_system": "not listed separately", "test": "Cytotoxicity against human Hs578T cells", "assay_type": "functional", "conditions": "Hs-578T", "units": {"GI50": "µM"}, "values": [
      {"smiles": "C[C@]12CC[C@@H]3c4ccc(O)c([N+](=O)[O-])c4CC[C@H]3[C@@H]1CC[C@@H]2NS(=O)(=O)c1cccc(C(F)(F)F)c1", "GI50": 2.2}
    ]},
    {"test_system": "LOX IMVI", "test": "Cytotoxicity against human LOXIMVI cells", "assay_type": "functional", "conditions": "not given", "units": {"GI50": "µM"}, "values": [
      {"smiles": "C[C@]12CC[C@@H]3c4ccc(O)c([N+](=O)[O-])c4CC[C@H]3[C@@H]1CC[C@@H]2NS(=O)(=O)c1cccc(C(F)(F)F)c1", "GI50": 1}
    ]},
    {"test_system": "HOP-92", "test": "Cytotoxicity against human HOP92 cells", "assay_type": "functional", "conditions": "not given", "units": {"GI50": "µM"}, "values": [
      {"smiles": "C[C@]12CC[C@@H]3c4ccc(O)c([N+](=O)[O-])c4CC[C@H]3[C@@H]1CC[C@@H]2NS(=O)(=O)c1cccc(C(F)(F)F)c1", "GI50": 1}
    ]},
    {"test_system": "SF-539", "test": "Cytotoxicity against human SF539 cells", "assay_type": "functional", "conditions": "not given", "units": {"GI50": "µM"}, "values": [
      {"smiles": "C[C@]12CC[C@@H]3c4ccc(O)c([N+](=O)[O-])c4CC[C@H]3[C@@H]1CC[C@@H]2NS(=O)(=O)c1cccc(C(F)(F)F)c1", "GI50": 1}
    ]},
    {"test_system": "TK-10", "test": "Cytotoxicity against human TK10 cells", "assay_type": "functional", "conditions": "not given", "units": {"GI50": "µM"}, "values": [
      {"smiles": "C[C@]12CC[C@@H]3c4ccc(O)c([N+](=O)[O-])c4CC[C@H]3[C@@H]1CC[C@@H]2NS(=O)(=O)c1cccc(C(F)(F)F)c1", "GI50": 1}
    ]},
    {"test_system": "MCF7", "test": "Cytotoxicity against human MCF7 cells", "assay_type": "functional", "conditions": "not given", "units": {"GI50": "µM"}, "values": [
      {"smiles": "C[C@]12CC[C@@H]3c4ccc(O)c([N+](=O)[O-])c4CC[C@H]3[C@@H]1CC[C@@H]2NS(=O)(=O)c1cccc(C(F)(F)F)c1", "GI50": 1.8}
    ]},
    {"test_system": "HL-60(TB)", "test": "Cytotoxicity against human HL-60(TB) cells", "assay_type": "functional", "conditions": "not given", "units": {"GI50": "µM"}, "values": [
      {"smiles": "C[C@]12CC[C@@H]3c4ccc(O)c([N+](=O)[O-])c4CC[C@H]3[C@@H]1CC[C@@H]2NS(=O)(=O)c1cccc(C(F)(F)F)c1", "GI50": 1}
    ]},
    {"test_system": "MDA-MB-231", "test": "Cytotoxicity against human MDA-MB-231 cells", "assay_type": "functional", "conditions": "not given", "units": {"GI50": "µM"}, "values": [
      {"smiles": "C[C@]12CC[C@@H]3c4ccc(O)c([N+](=O)[O-])c4CC[C@H]3[C@@H]1CC[C@@H]2NS(=O)(=O)c1cccc(C(F)(F)F)c1", "GI50": 1.9}
    ]},
    {"test_system": "CAKI-1", "test": "Cytotoxicity against human Caki1 cells", "assay_type": "functional", "conditions": "not given", "units": {"GI50": "µM"}, "values": [
      {"smiles": "C[C@]12CC[C@@H]3c4ccc(O)c([N+](=O)[O-])c4CC[C@H]3[C@@H]1CC[C@@H]2NS(=O)(=O)c1cccc(C(F)(F)F)c1", "GI50": 1}
    ]},
    {"test_system": "RXF 393", "test": "Cytotoxicity against human RXF393 cells", "assay_type": "functional", "conditions": "not given", "units": {"GI50": "µM"}, "values": [
      {"smiles": "C[C@]12CC[C@@H]3c4ccc(O)c([N+](=O)[O-])c4CC[C@H]3[C@@H]1CC[C@@H]2NS(=O)(=O)c1cccc(C(F)(F)F)c1", "GI50": 1}
    ]},
    {"test_system": "ACHN", "test": "Cytotoxicity against human ACHN cells", "assay_type": "functional", "conditions": "not given", "units": {"GI50": "µM"}, "values": [
      {"smiles": "C[C@]12CC[C@@H]3c4ccc(O)c([N+](=O)[O-])c4CC[C@H]3[C@@H]1CC[C@@H]2NS(=O)(=O)c1cccc(C(F)(F)F)c1", "GI50": 1}
    ]},
    {"test_system": "SK-OV-3", "test": "Cytotoxicity against human SKOV3 cells", "assay_type": "functional", "conditions": "not given", "units": {"GI50": "µM"}, "values": [
      {"smiles": "C[C@]12CC[C@@H]3c4ccc(O)c([N+](=O)[O-])c4CC[C@H]3[C@@H]1CC[C@@H]2NS(=O)(=O)c1cccc(C(F)(F)F)c1", "GI50": 1}
    ]},
    {"test_system": "UACC-62", "test": "Cytotoxicity against human UACC62 cells", "assay_type": "functional", "conditions": "not given", "units": {"GI50": "µM"}, "values": [
      {"smiles": "C[C@]12CC[C@@H]3c4ccc(O)c([N+](=O)[O-])c4CC[C@H]3[C@@H]1CC[C@@H]2NS(=O)(=O)c1cccc(C(F)(F)F)c1", "GI50": 1}
    ]},
    {"test_system": "HT-29", "test": "Cytotoxicity against human HT-29 cells", "assay_type": "functional", "conditions": "not given", "units": {"GI50": "µM"}, "values": [
      {"smiles": "C[C@]12CC[C@@H]3c4ccc(O)c([N+](=O)[O-])c4CC[C@H]3[C@@H]1CC[C@@H]2NS(=O)(=O)c1cccc(C(F)(F)F)c1", "GI50": 1}
    ]}
  ]
}
